Published values gathered from unrelated publications.
Compare with care: the assays were run in different laboratories.
Target: NUAK family SNF1-like kinase 1 (NUAK1, Homo sapiens, UniProt O60285)
Sequence (O60285 1-661, as in one of the studies): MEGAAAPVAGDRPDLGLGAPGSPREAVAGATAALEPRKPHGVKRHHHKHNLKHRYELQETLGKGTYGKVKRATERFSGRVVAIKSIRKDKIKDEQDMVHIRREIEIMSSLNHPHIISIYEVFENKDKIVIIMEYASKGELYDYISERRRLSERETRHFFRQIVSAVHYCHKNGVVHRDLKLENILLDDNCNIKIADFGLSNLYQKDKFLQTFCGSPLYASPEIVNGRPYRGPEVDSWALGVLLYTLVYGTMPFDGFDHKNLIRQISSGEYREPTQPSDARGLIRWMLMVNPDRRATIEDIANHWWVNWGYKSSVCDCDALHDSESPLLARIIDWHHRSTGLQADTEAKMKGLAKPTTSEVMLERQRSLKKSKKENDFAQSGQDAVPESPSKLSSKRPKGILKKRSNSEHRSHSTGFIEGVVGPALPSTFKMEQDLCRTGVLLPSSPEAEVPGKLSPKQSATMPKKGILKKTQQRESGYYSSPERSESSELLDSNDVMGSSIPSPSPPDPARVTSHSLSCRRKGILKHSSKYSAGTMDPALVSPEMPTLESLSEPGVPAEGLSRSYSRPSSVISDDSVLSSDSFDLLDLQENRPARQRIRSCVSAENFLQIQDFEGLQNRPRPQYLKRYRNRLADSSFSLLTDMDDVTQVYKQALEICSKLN

| SMILES | assay | conditions | remaining binding [%] |
| --- | --- | --- | --- |
| CCCCN(CCCC)C(=O)CN1C[C@@H](c2cc(OC)c3c(c2)OCO3)[C@H](C(=O)O)[C@H]1CC(C)(C)CCC | cell-free assay, competition with immobilised ligand | 1 µM | 82.4 |
| COc1cnc(Nc2cccc(S(N)(=O)=O)c2)nc1N1CCN(c2ccccc2)CC1 | binding, competition with immobilised ligand | 1 µM | 82 |
| C[C@@H]1CCN(c2nccc(-c3cnn4ncccc34)n2)C1 | binding | 1 µM | 93 |
| CC(=O)N1CCC(c2ccc(C(=O)NC3=NCCN3)cc2C(F)(F)F)CC1 | cell-free assay, competition with immobilised ligand | 1 µM | 98 |
| COc1ncc2cc3ccccc3nc2c1C#N | cell-free assay, competition with immobilised ligand | 5 µM | 87 |
| O=C(NCCCN1CCOCC1)c1ccc(Nc2ncc(Cl)c(-c3ccc(Cl)s3)n2)cc1 | binding, competition with immobilised ligand | 1 µM | 0.9 |
| CN(C)c1ncc(F)c(-c2cnn3ncccc23)n1 | binding | 1 µM | 100 |
| O=C(c1ccc(Nc2nccc(-c3cc4ccccc4s3)n2)cc1)N1CCC(N2CCCC2)CC1 | binding, competition with immobilised ligand | 1 µM | 22 |
| CN(C)c1nccc(-c2cnc3ncccn23)n1 | binding | 1 µM | 98 |
| O=C1CCc2cc(Nc3cc(OC4CCOCC4)c([N+](=O)[O-])cc3Cl)ccc2N1 | cell-free assay, competition with immobilised ligand | 1 µM | 100 |
| N[C@@H]1CCN(c2nccc(-c3cnn4ncccc34)n2)C1 | binding | 1 µM | 44 |
| O=C(NCC1CCOCC1)c1n[nH]cc1NC(=O)c1c(F)cccc1F | binding, competition with immobilised ligand | 1 µM | 100 |
| Cc1cnc(Nc2ccc(C(=O)N3CCC(N4CCCC4)CC3)cc2)nc1-c1cc2ccccc2s1 | binding, competition with immobilised ligand | 1 µM | 2.7 |
| CCC(=N\O)/C(C)=C/c1ccc(F)cc1 | cell-free assay, competition with immobilised ligand | 1 µM | 100 |
| Nc1ncc2c(n1)-c1c([nH]c3ccc(C#CC4CC4)cc13)CCCC2 | binding, competition with immobilised ligand | 1 µM | 100 |
| CNCc1ccccc1-c1csc([C@H](C)Nc2nc(C)nc3cc(OC)c(OC)cc23)c1 | cell-free assay, competition with immobilised ligand | 1 µM | 90 |
| CN(C)c1nccc(-c2cnn3ncccc23)n1 | binding | 1 µM | 97 |
| NS(=O)(=O)c1cc(NC(=O)Cc2ccccc2)ccc1Oc1cccc(Cl)c1 | cell-free assay, competition with immobilised ligand | 1 µM | 100 |
| CN(CCCC(F)(F)F)c1nccc(-c2cnn3ncccc23)n1 | binding | 1 µM | 100 |
